The results in this text go back to ChEMBL document CHEMBL3232971, “Synthesis and in vitro evaluation of 12-(substituted aminomethyl) berberrubine derivatives as anti-diabetics” (2014).

Activity calls are given as the source filed them. No cut-off for these calls is given here.

Assay [1] concerns 3T3-L1. The assay is described as follows: Reversal of high glucose-induced insulin resistance in mouse 3T3L1 cells assessed as relative sensitization rate at 10 umol/ml relative to rosiglitazone. Type of assay: functional. An outline of the steps:
(§1)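 Mouse 3T3-L1 preadipocytes were grown in high-glucose DMEM with 10% FBS and phenol red. At 90% confluence they were differentiated for 4 days with FBS, insulin, dexamethasone and IBMX. Cells were replated and kept 2 days in FBS medium. Insulin resistance was induced over 4 days with low insulin and high dexamethasone. Cells were then treated with sample in phenol red-free high-glucose DMEM, at three concentrations. Controls were normal differentiated cells (blank) and untreated insulin-resistant cells (negative); rosiglitazone was the positive control.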

Assay [2] has as its system 3T3-L1. The assay is described as follows: Reversal of high glucose-induced insulin resistance in mouse 3T3L1 cells assessed as relative sensitization rate at 1 umol/ml relative to rosiglitazone. Type of assay: functional. An outline of the steps: as §1
For assay [3], the system named is 3T3-L1. In words: Reversal of high glucose-induced insulin resistance in mouse 3T3L1 cells assessed as relative sensitization rate at 0.10 umol/ml relative to rosiglitazone. The class given is functional. In outline: as §1
Assay [4] has as its system L6. In words: Increase in glucose transport in rat L6 cells assessed as sensitization rate at 10 umol/ml. The class given is functional. An outline of the steps:
(§2)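 Rat L6 myoblasts were grown 24 h in high-glucose DMEM with 10% FBS and phenol red. They were differentiated to myotubes in high-glucose DMEM with 2% FBS for 6–8 days, with medium changed every 48 h. Cells were then starved serum-free overnight, and 4–6 h without serum or glucose. Samples were added in serum-free DMEM with 20 mmol glucose for 16–24 h. Supernatant glucose was read by kit at OD 490 nm. Sensitization rate = (negative OD − sample OD)/(negative OD − blank OD) × 100%, tested at two concentrations.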

For assay [5], the system named is L6. The assay is described as follows: Increase in glucose transport in rat L6 cells assessed as sensitization rate at 1 umol/ml. The class given is functional. In outline: as §2
Assay [6] has as its system 3T3-L1. The assay is described as follows: Reversal of high glucose-induced insulin resistance in mouse 3T3L1 cells. The class given is functional, cell-based. In outline:
as §1

Assay [7] relates to 3T3-L1. The assay is described as follows: Reversal of high glucose-induced insulin resistance in mouse 3T3L1 cells at 1 umol/ml. Type of assay: functional, cell-based. In outline: as §1
Assay [8] concerns 3T3-L1. The assay is described as follows: Reversal of high glucose-induced insulin resistance in mouse 3T3L1 cells assessed as insulin sensitization relative to rosiglitazone. Type of assay: functional. In outline:
as §1

As to `COc1ccc2cc3[n+](cc2c1OC)CCc1cc2c(cc1-3)OCO2.[Cl-]` [BERBERINE CHLORIDE], the Activity in assay [1] is recorded as 74.23%; in assay [2] it was 13.27%; in assay [3], -2.93%; in assay [4], 43.28%; in assay [5], 21.3%.

`COc1cc(CN2CCCC2)c2cc3[n+](cc2c1O)CCc1cc2c(cc1-3)OCO2.[Cl-]`: the Activity is given as 73.15% in assay [1]; -12.1% in assay [2]; -22.09% in assay [3]; 40.73% in assay [4]; 7.95% in assay [5].

Take `COc1cc(CN(Cc2ccccc2)Cc2ccccc2)c2cc3[n+](cc2c1O)CCc1cc2c(cc1-3)OCO2.[Cl-]`: the Activity is on record as 65.58% in assay [1]; -9.51% in assay [2]; -17.34% in assay [3]; 70.02% in assay [4]; 28.39% in assay [5].

In the case of `COc1cc(CN2CCCCC2)c2cc3[n+](cc2c1O)CCc1cc2c(cc1-3)OCO2.[Cl-]`, the Activity in assay [1] is 102.93%; in assay [6] it was “Dose-dependent effect”; in assay [2], 41.02%; in assay [3], 8.33%; in assay [4], 43.53%; in assay [5], 15.78%.

For the compound `COc1cc(CN2CCN(C)CC2)c2cc3[n+](cc2c1O)CCc1cc2c(cc1-3)OCO2.[Cl-]`, the Activity in assay [1] is 126.29%; in assay [6], “Dose-dependent effect”; in assay [2] it was 90.23%; in assay [3] it was -1.09%; in assay [4] it was 48.55%; in assay [5], 41.9%. Moreover, the result in assay [7] was Active. Further, the “fold change (FC)” value in assay [8] worked out at 1.26.

For `COc1cc(CN(C(C)C)C(C)C)c2cc3[n+](cc2c1O)CCc1cc2c(cc1-3)OCO2.[Cl-]`, the Activity is 112.25% in assay [1]; “Dose-dependent effect” in assay [6]; 28.02% in assay [2]; -64.34% in assay [3]; 46.08% in assay [4]; 17.97% in assay [5].

Regarding `COc1cc(CN(C)C)c2cc3[n+](cc2c1O)CCc1cc2c(cc1-3)OCO2.[Cl-]`, the Activity in assay [1] is listed as 51.59%; in assay [2] it was -17.72%; in assay [3], -16.79%; in assay [4] it was 78.5%; in assay [5], 51.3%.

As for `CCN(CC)Cc1cc(OC)c(O)c2c[n+]3c(cc12)-c1cc2c(cc1CC3)OCO2.[Cl-]`, the Activity is on record as 75.63% in assay [1]; 23.48% in assay [2]; 2.03% in assay [3]; 48.83% in assay [4]; 5.81% in assay [5].

Take `COc1cc(CN2CCOCC2)c2cc3[n+](cc2c1O)CCc1cc2c(cc1-3)OCO2.[Cl-]`: the Activity is 115.14% in assay [1]; “Dose-dependent effect” in assay [6]; 68.72% in assay [2]; 28.22% in assay [3]; 57.22% in assay [4]; 26.16% in assay [5].

As to `COc1cc(CN2CCN(C(=O)OC(C)(C)C)CC2)c2cc3[n+](cc2c1O)CCc1cc2c(cc1-3)OCO2.[Cl-]`, the Activity in assay [1] is 107.3%; in assay [6], “Dose-dependent effect”; in assay [2], 3.14%; in assay [3], -43.33%; in assay [4] it was 52.51%; in assay [5], 23.32%.

In the case of `COc1cc(CN(c2ccccc2)c2ccccc2)c2cc3[n+](cc2c1O)CCc1cc2c(cc1-3)OCO2.[Cl-]`, the Activity in assay [1] is recorded as 96.66%; in assay [2], 62.08%; in assay [3], 33.38%; in assay [4], 53.05%; in assay [5] it was 12.43%.
